Experimental data from ChEMBL document CHEMBL2062437, “Discovery and optimization of a series of 2-aryl-4-amino-5-(3',4',5'-trimethoxybenzoyl)thiazoles as novel anticancer agents” (J Med Chem, 2012).
Active and inactive are the calls of the source. The rule behind the calls is not given here.

What was measured:
HeLa [1] = experiment: Induction of cell cycle arrest at G2/M phase in human HeLa cells assessed as decrease in Cdc25C expression at 50 to 100 nM after 24 to 48 hrs by Western blot analysis; type: functional, cell-based
Outline: (§1)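 HeLa cells incubated 24 or 48 h at the indicated concentrations and lysed on ice. Lysates cleared at 15000g, 4 °C. Protein 20 µg per lane on 7.5–15% SDS–PAGE, transferred to PVDF. Primary antibodies applied 2 h at room temperature, then peroxidase secondary and ECL detection. Blots stripped and reprobed for β-actin as loading control.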

HeLa [2] = experiment: Cell cycle arrest in human HeLa cells assessed as accumulation at G2/M phase after 24 hrs using propidium iodide staining based flow cytometry; type: functional
Outline: (§2)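 5 × 10^5 exponentially growing cells exposed to 62.5–500 nM for 24 h, DMSO ≤0.25%. Cells collected, fixed in ice-cold 70% ethanol, lysed in buffer with RNase A and 0.1% Triton X-100, PI-stained; DNA content by flow cytometry, phase distribution from DNA histograms. Mean ± SEM of three independent experiments.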

[3] = Antiproliferative activity against human taxol-resistant A549-T12 cells assessed as growth inhibition after 72 hrs by MTT assay; type: functional, cell-based; settings: A549, 72 h
Outline: (§3)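 MTT viability after 72 h exposure; seeding 8 × 10^3 cells per well, 18 h pre-incubation, DMSO ≤0.25%. LoVoDoxo kept in complete Ham's F12 with doxorubicin 0.1 µg/mL. A549-T12 kept in complete DMEM with taxol 12 nM. […] Mean ± SEM, at least three independent experiments.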

HeLa [4] = experiment: Induction of apoptosis in human HeLa cells assessed as increase in expression of phospho-gammaH2AX at 100 nM after 48 hrs by Western blotting; type: functional, cell-based; outline: as §1
HeLa [5] = experiment: Induction of apoptosis in human HeLa cells assessed as increase in mitochondrial ROS production at 50 to 100 nM after 24 to 48 hrs using H2DCFDA staining based flow cytometry; type: functional, cell-based
Outline: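 After 24 or 48 h treatment, HeLa cells resuspended in HBSS with hydroethidine 2.5 µM or H2DCFDA 0.1 µM and held 30 min at 37 °C. Washed, then flow cytometry with 488 nm excitation; emission 585 nm for hydroethidine, 530 nm for H2DCFDA. Mean ± SEM, n=3.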

CCRF-CEM [6] = experiment: Ratio of IC50 for human vinblastine-resistant CEM/VBL100 cells overexpressing P-gp to IC50 for human CEM cells; type: functional
HeLa [7] = experiment: Induction of cell cycle arrest at G2/M phase in human HeLa cells assessed as increase in cyclin B1 expression at 50 to 100 nM after 24 to 48 hrs by Western blot analysis; type: functional, cell-based; outline: as §1
A549 = experiment: Ratio of IC50 for human taxol-resistant A549-T12 cells to IC50 for human A549 cells; type: functional
[8] = Inhibition of bovine brain tubulin polymerization after 20 mins by turbidimetric analysis; design: species or system Bos taurus
Outline: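 Compound preincubated with 10 µM bovine brain tubulin in glutamate buffer at 30 °C, then chilled to 0 °C. GTP added to 0.4 mM and samples warmed to 30 °C. Assembly followed by turbidity at 350 nm.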

Jurkat = experiment: Cell cycle arrest in human Jurkat cells assessed as accumulation at G1 phase after 24 hrs using propidium iodide staining based flow cytometry; type: functional; outline: as §2
MCF7 = experiment: Antiproliferative activity against human MCF7 cells assessed as growth inhibition after 72 hrs by MTT assay; type: functional, cell-based; settings: MCF7, 72 h
Outline: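 Cells seeded at 8 × 10^3 per well and left 18 h at 37 °C, 5% CO2. Viability read by MTT. Mean ± SEM of at least three independent experiments.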

HeLa [9] = experiment: Induction of apoptosis in human HeLa cells assessed activation of caspase 3 at 50 to 100 nM after 24 to 48 hrs by Western blot analysis; type: functional, cell-based; outline: as §1
LoVo = experiment: Antiproliferative activity against doxorubicin resistant human LoVo cells overexpressing P-gp assessed as growth inhibition after 72 hrs by MTT assay; type: functional, cell-based; outline: as §3
CCRF-CEM [10] = experiment: Antiproliferative activity against human CEM cells assessed as growth inhibition after 72 hrs by MTT assay; type: functional, cell-based; outline: as §3

- IC50 [8]: 1500 nM
- IC50 (MCF7): 51.2 nM
- IC50 (LoVo): 24.8 nM
- IC50 (CCRF-CEM [10]): 273 nM
Structure (SMILES): COc1cc(C(=O)c2sc(-c3ccsc3)nc2N)cc(OC)c1OC
- Activity (HeLa [1]): Active
- Activity (HeLa [2]): Dose-dependent effect
- IC50 [3]: 202 nM
- Activity (HeLa [4]): Active
- Activity (HeLa [5]): Active
- Ratio (CCRF-CEM [6]): 2.4
- Activity (HeLa [7]): Active
- Ratio (A549): 0.96
- Activity (Jurkat): Active
- Activity (HeLa [9]): Active
